Experimental findings from ChEMBL document CHEMBL1131263, “Substituted tetrahydropyrrolo[2,1-b]oxazol-5(6H)-ones and tetrahydropyrrolo[2,1-b]thiazol-5(6H)-ones as hypoglycemic agents” (1998) are described below.

Structures are written as SMILES.

The subject of assay [1] is Mus musculus. Briefly: In vivo lowering of blood glucose levels in diabetic obese ob/ob mice by measuring postprandial blood glucose level on day 3 after 4 hours at 300 uM/kg oral dose. The format is functional. The gist of the method:
(§1)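 Adult male C57BL ob/ob mice, fed, grouped (6/group) and matched for blood glucose on day 0; mice under 150 mg/dL excluded. Oral dosing in the morning on days 1-3, vehicle 0.5% CMC with 0.2% Tween-80. Significance versus vehicle.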

The subject of assay [2] is Mus musculus. In words: In vivo lowering of blood glucose levels in diabetic obese ob/ob mice, measuring postprandial blood glucose level on day 3 after 2 hours at 300 uM/kg oral dose. The format is functional. The gist of the method: as §1
Assay [3] deals with Mus musculus. Briefly: In vivo lowering of blood glucose levels in diabetic obese ob/ob mice by measuring postprandial blood glucose level on day1 after 4 hours at 300 uM/kg oral dose. It is filed as functional. The gist of the method:
as §1

Assay [4] deals with Mus musculus. Briefly: In vivo lowering of blood glucose levels in diabetic obese ob/ob mice, measuring postprandial blood glucose level on day1 after 2 hours at 300 uM/kg oral dose. The format is functional. In short, it runs like this: as §1
In assay [5] the test system is Mus musculus. In words: In vivo lowering of blood glucose levels in diabetic obese ob/ob mice by measuring postprandial blood glucose level on day 3 after 8 hours at 300 uM/kg oral dose. It is filed as functional. In short, it runs like this: as §1
Assay [6] in a line: lowest concentration at which glucose utilized was greater than or equal to 140% of control value tested in a glucose utilization L6 myocyte in vitro assay. It is filed as functional, Rattus norvegicus. The gist of the method: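 Differentiated rat L6 myotubes (day 11 or 13 after plating) exposed 20 h to compound in serum-free DMEM with 15 mM glucose and 1% final DMSO. Tested in quadruplicate at 3, 10, 30, 100, 300 µM. Glucose left in the medium read by glucose oxidase. Value is the lowest concentration giving at least 40% more utilization than control.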

Turning to `O=C1CC[C@]2(c3ccc(Cl)cc3)OCCN12`, the Efficacy in assay [1] amounted to 28%; in assay [2] it was 23%; in assay [3] it was 7%; in assay [4], 21%; in assay [5], 11%. Besides, the “Lowest effective concentration for glucose utilization ≥140% of control” value in assay [6] was over 1000 µM.

Turning to `CC(C)C(=O)N1C[C@H](COc2ccc(Cl)cc2)O[C@@H]1c1ccc(Cl)c(Cl)c1`, the Efficacy was determined as 24% in assay [1]; 20% in assay [2]; 21% in assay [3]; 32% in assay [4]; 6% in assay [5]. Moreover, in assay [6], the “Lowest effective concentration for glucose utilization ≥140% of control” value was found to be 30 µM.

Take `O=C1CC[C@]2(c3ccc4ccccc4c3)O[C@H](COc3ccc(Cl)cc3)CN12`: the Efficacy in assay [1] was 62%; in assay [2], 49%; in assay [3], 37%; in assay [4], 21%; in assay [5], 39%. Further, in assay [6], the “Lowest effective concentration for glucose utilization ≥140% of control” value was found to be 30 µM.

On to `O=C1CC[C@]2(c3ccccc3)O[C@H](COc3ccc(Cl)cc3)CN12`, for which the Efficacy is -16% in assay [1]; 18% in assay [2]; 45% in assay [3]; 3% in assay [4]; -28% in assay [5]. The “Lowest effective concentration for glucose utilization ≥140% of control” value in assay [6] amounted to 100 µM.

As for `O=C1CC[C@]2(c3c[nH]c4ccccc34)O[C@H](COc3ccc(Cl)cc3)CN12`, in assay [6], the “Lowest effective concentration for glucose utilization ≥140% of control” value is over 300 µM.

As for `O=C1CCC[C@]2(c3ccccc3)O[C@H](COc3ccc(Cl)cc3)CN12`, the Efficacy in assay [1] amounted to 50%; in assay [2] it was 10%; in assay [3], 29%; in assay [4] it was 42%; in assay [5], 54%. Moreover, in assay [6], the “Lowest effective concentration for glucose utilization ≥140% of control” value was 30 µM.

As to `O=C1CC[C@]2(c3ccc(F)cc3)O[C@H](COc3ccc(Cl)cc3)CN12`, the Efficacy in assay [1] is 60%; in assay [2] it was 67%; in assay [3], 19%; in assay [4], -2%; in assay [5], 38%. The “Lowest effective concentration for glucose utilization ≥140% of control” value in assay [6] was found to be 30 µM.

As for `CC(C)(O)c1cc(-c2ccc(Oc3ccccc3)cc2)no1`, the Efficacy in assay [1] is 60%; in assay [2] it was 61%; in assay [3], -2%; in assay [4], 6%; in assay [5] it was 55%. The “Lowest effective concentration for glucose utilization ≥140% of control” value in assay [6] was determined as 30 µM.

As to `O=C1CCC[C@]2(c3ccc(Oc4ccccc4)cc3)OCCN12`, the Efficacy in assay [1] was found to be 50%; in assay [2], 45%; in assay [3], 29%; in assay [4] it was 25%; in assay [5], 3%. For the same molecule, the “Lowest effective concentration for glucose utilization ≥140% of control” value in assay [6] is 30 µM.

As to `O=C1CC[C@]2(c3ccc(Oc4ccccc4)cc3)OCCN12`, the Efficacy is listed as -1% in assay [1]; -3% in assay [2]; 11% in assay [3]; -8% in assay [4]; -4% in assay [5]. Also, the “Lowest effective concentration for glucose utilization ≥140% of control” value in assay [6] stood at 300 µM.

Consider `CS(=O)(=O)N1C[C@@H](COc2ccc(Cl)cc2)O[C@@H]1c1ccc(Cl)cc1`, for which the Efficacy in assay [1] is 55%; in assay [2], 11%; in assay [3], 18%; in assay [4], -10%; in assay [5] it was 22%. Moreover, the “Lowest effective concentration for glucose utilization ≥140% of control” value in assay [6] is 30 µM.

Take `OCc1cc(-c2ccc(Cl)cc2)no1`: the Efficacy in assay [1] is 53%; in assay [2] it was 61%; in assay [3], -1%; in assay [4], -3%; in assay [5], 34%. Further, the “Lowest effective concentration for glucose utilization ≥140% of control” value in assay [6] was determined as 100 µM.

Regarding `O=C1CC[C@]2(c3ccc4ccccc4c3)O[C@@H](COc3ccc(Cl)cc3)CN12`, the Efficacy in assay [1] was 7%; in assay [2], 13%; in assay [3], -11%; in assay [4] it was -6%; in assay [5], 8%. Moreover, the “Lowest effective concentration for glucose utilization ≥140% of control” value in assay [6] is over 300 µM.

Regarding `OCc1cc(-c2ccc(Oc3ccccc3)cc2)no1`, the Efficacy in assay [1] was found to be 14%; in assay [2], 56%; in assay [3] it was 15%; in assay [4] it was 14%; in assay [5], 24%. For the same molecule, in assay [6], the “Lowest effective concentration for glucose utilization ≥140% of control” value came out at 30 µM.

For the molecule `CC(=O)N1C[C@H](COc2ccc(Cl)cc2)O[C@@H]1c1ccc(Cl)cc1`, the Efficacy in assay [1] is 54%; in assay [2], 42%; in assay [3] it was 0%; in assay [4], 10%; in assay [5] it was 54%. Besides, in assay [6], the “Lowest effective concentration for glucose utilization ≥140% of control” value was 100 µM.

`O=C1CC[C@]2(c3ccc(Cl)cc3)O[C@H](CNc3ccc(Cl)cc3)CN12`: in assay [6], the “Lowest effective concentration for glucose utilization ≥140% of control” value was over 300 µM.

With `O=C1CC[C@]2(c3ccc4c(c3)CCc3ccccc3-4)O[C@H](COc3ccc(Cl)cc3)CN12`, the Efficacy in assay [1] worked out at 56%; in assay [2], 51%; in assay [3] it was 38%; in assay [4], 31%; in assay [5], 45%. The “Lowest effective concentration for glucose utilization ≥140% of control” value in assay [6] amounted to 30 µM.

Take `CS(=O)(=O)N1C[C@H](COc2ccc(Cl)cc2)O[C@@H]1c1ccc(Cl)cc1`: the Efficacy in assay [1] is recorded as 59%; in assay [2] it was 35%; in assay [3], -4%; in assay [4], -12%; in assay [5] it was 29%. For the same molecule, the “Lowest effective concentration for glucose utilization ≥140% of control” value in assay [6] was found to be 100 µM.

As to `O=C1CC[C@]2(c3ccc4oc5ccccc5c4c3)O[C@H](COc3ccc(Cl)cc3)CN12`, the Efficacy in assay [1] was 16%; in assay [2] it was 8%; in assay [3] it was -43%; in assay [4], -25%; in assay [5] it was 7%. The “Lowest effective concentration for glucose utilization ≥140% of control” value in assay [6] is 30 µM.

For `O=C1CC[C@]2(c3ccc(Cl)cc3)S[C@H](COc3ccc(Cl)cc3)CN12`, the Efficacy in assay [1] was 9%; in assay [2], -11%; in assay [3], 14%; in assay [4], 28%; in assay [5], 11%. In addition, the “Lowest effective concentration for glucose utilization ≥140% of control” value in assay [6] is over 300 µM.

For the molecule `O=C1CC[C@]2(c3ccc(Cl)cc3)SCCN12`, the Efficacy in assay [1] was 64%; in assay [2] it was 57%; in assay [3], 2%; in assay [4], 16%; in assay [5] it was 68%. Further, the “Lowest effective concentration for glucose utilization ≥140% of control” value in assay [6] came to 300 µM.

`COC(=O)N1C[C@H](COc2ccc(Cl)cc2)O[C@@H]1c1ccc(Cl)c(Cl)c1`: the Efficacy in assay [1] is 19%; in assay [2] it was 25%; in assay [3], 40%; in assay [4], 13%; in assay [5], -9%. The “Lowest effective concentration for glucose utilization ≥140% of control” value in assay [6] is 30 µM.

In the case of `O=C1CC[C@]2(c3ccc(Cl)cc3)O[C@H](COc3ccc(Cl)cc3)CCN12`, in assay [6], the “Lowest effective concentration for glucose utilization ≥140% of control” value is over 300 µM.

As to `O=C1CC[C@]2(c3ccc(Cl)c(Cl)c3)OC(COc3ccc(Cl)cc3)CN12` (stereo not given in full), the Efficacy is reported as 80% in assay [1]; 70% in assay [2]; 36% in assay [3]; 0% in assay [4]; 78% in assay [5]. Moreover, in assay [6], the “Lowest effective concentration for glucose utilization ≥140% of control” value came out at 10 µM.

On to `COc1ccc(OC[C@@H]2CN3C(=O)CC[C@]3(c3ccc(Cl)cc3)O2)cc1`, for which the Efficacy in assay [1] was -8%; in assay [2] it was -19%; in assay [3] it was -20%; in assay [4] it was -17%; in assay [5] it was -28%. In assay [6], the “Lowest effective concentration for glucose utilization ≥140% of control” value was 100 µM.

Regarding `CS(=O)(=O)N1C[C@H](COc2ccc(Cl)cc2)O[C@@H]1c1ccc(Cl)c(Cl)c1`, the “Lowest effective concentration for glucose utilization ≥140% of control” value in assay [6] stood at 30 µM.

As for `O=C1CC[C@]2(c3ccc(Oc4ccccc4)cc3)O[C@H](COc3ccc(Cl)cc3)CN12`, the Efficacy is reported as -25% in assay [1]; 2% in assay [2]; -6% in assay [3]; -29% in assay [4]; -3% in assay [5]. For the same molecule, in assay [6], the “Lowest effective concentration for glucose utilization ≥140% of control” value was found to be 10 µM.

Take `O=C1CC[C@]2(c3ccc(Cl)c(Cl)c3)OC(COc3ccc(Cl)cc3)CN12` (single isomer, unassigned): in assay [6], the “Lowest effective concentration for glucose utilization ≥140% of control” value is over 300 µM.

Turning to `CN(C)C(=N)NC(=N)N.Cl` [METFORMIN HYDROCHLORIDE], in assay [6], the “Lowest effective concentration for glucose utilization ≥140% of control” value amounted to 1000 µM.

Turning to `Cc1c(C)c2c(c(C)c1O)CCC(C)(COc1ccc(CC3SC(=O)NC3=O)cc1)O2` (stereo not given) [TROGLITAZONE], in assay [6], the “Lowest effective concentration for glucose utilization ≥140% of control” value came out at 30 µM.
